# Bioassay records: PubChem, several laboratories
# An excerpt weighted towards active compounds, which were near 2.6% of everything screened.
# CHT inh: inhibitors of human choline transporter CHT; High affinity choline transporter 1 (Homo sapiens), Q9GZV3; CHT-expressing cells, membrane potential dye, choline response; hits give low values; B-score at 10 µM; 0.86% of 310,000 active;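 active means B-score over 3 SD under the library average, and starting fluorescence ratio not unusually high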;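 further: choline stimulus applied at its EC90 after an EC20 pre-addition; B-score computed on integrated fluorescence ratio after choline addition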
# Target sequence (Q9GZV3 whole entry, looked up): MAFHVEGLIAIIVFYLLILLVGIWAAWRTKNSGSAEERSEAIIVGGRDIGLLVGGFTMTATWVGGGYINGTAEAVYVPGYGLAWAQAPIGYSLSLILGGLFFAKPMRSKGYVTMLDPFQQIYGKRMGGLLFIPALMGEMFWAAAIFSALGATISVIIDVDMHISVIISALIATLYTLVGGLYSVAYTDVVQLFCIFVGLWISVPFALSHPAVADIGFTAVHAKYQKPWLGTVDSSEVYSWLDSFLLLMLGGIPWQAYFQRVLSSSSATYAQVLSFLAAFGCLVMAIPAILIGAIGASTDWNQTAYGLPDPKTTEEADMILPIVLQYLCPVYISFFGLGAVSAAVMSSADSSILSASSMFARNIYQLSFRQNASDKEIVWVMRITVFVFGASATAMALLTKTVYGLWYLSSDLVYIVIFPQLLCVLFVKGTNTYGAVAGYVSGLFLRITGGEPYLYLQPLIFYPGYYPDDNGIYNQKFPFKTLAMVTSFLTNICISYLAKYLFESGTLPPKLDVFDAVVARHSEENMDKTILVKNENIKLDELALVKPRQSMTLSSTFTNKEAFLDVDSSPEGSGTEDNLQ
# Rad51 HR inh: human RAD51 strand exchange inhibitors, primary screen, biochemical, fluorescence; AID 1385, 2008; inhibition, % at 10 µM; hRad51 DNA strand exchange, fluorescence dequenching; DNA repair protein RAD51 homolog 1 (Homo sapiens), Q06609; 0.085% of 200,000 active;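 active means inhibition above 40% at the single screening dose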;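 further: 0% = DMSO control wells and 100% = blanks with heterologous ssDNA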
#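 System: human Rad51 nucleoprotein filaments preassembled on unlabelled ssDNA. Reagent: labelled 47-mer dsDNA for strand exchange. Schedule: 30-min compound preincubation and 15-min exchange, both room temperature. Measured by: FRET fluorescence dequenching, excitation 485 nm, emission 520 nm. Read-out: Fluorescence-based percent inhibition, control- and blank-normalised. Benchmarks: plate controls and plate blanks.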
# Cl transport mod: KCC2 cotransporter modulators, thallium flux, primary screen, cell-based, HEK293 KCC2, FluoZin-2 fluorescence, MLSMR; AID 1456, 2008; 2.2% of 190,000 active; B-score of Tl+ flux slope (higher = more flux/activation; lower = inhibition) at 10 µM; KCC2 cells, thallium flux FluoZin-2 fluorescence; Solute carrier family 12 member 5 (Homo sapiens), Q9H2X9;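 active means thallium flux slope and its plate-corrected score both differing from the plate sample mean at a set confidence after two filtering rounds, in either direction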;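 further: slope of fluorescence scaled to starting intensity during 10 to 20 s after thallium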
# CHT PAM: CHT positive allosteric modulators, primary screen, cell-based, membrane potential dye, choline EC20. B-score at 10 µM. High affinity choline transporter 1 (Homo sapiens), Q9GZV3. 0.49% of 310,000 active. AID 488977, 2010. CHT-expressing cells; hits give high values; LV-AA mutant CHT in HEK293 cells;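 active means initial fluorescence not abnormally high and integrated response B-score, plate-corrected, over 3 SD above library mean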
# CHT inh conf: CHT inhibitors, confirmation, cell-based, membrane potential dye, duplicate; shares compounds with CHT inh; CHT-expressing cells, choline membrane potential dye; LV-to-AA substituted CHT, HEK293 cells; CHT activity remaining % of control (hits give low values), % at 10 µM; 70% of 2,400 active;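 active means choline transporter activity left, mean of duplicates at 10 µM, below buffer-only control mean minus 3 SD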;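 further: depolarization triggered by choline at its EC90 following an EC20 pre-addition; 0% = hemicholinium-3 full block and 100% = buffer-only control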
# HEK293 CHT ctr: membrane potential effects in parental HEK293, counter-screen for CHT inhibitor project, cell-based, membrane potential dye. shares compounds with CHT inh. choline response; active = decrease or increase beyond buffer ±3SD. membrane potential ratio readout (active if shifted either direction beyond buffer ±3SD; no single direction) at 10 µM. 4% of 2,400 active. AID 493222, 2011;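 further: parental cells lack the transporter so any hit is non-specific; ratio is peak minus trough fluorescence over baseline after EC90 choline challenge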
# The depositor's hits bear a star; i = inactive; . = not tested or not shown; ! = not active in a repeat.
SMILES,CHT inh,Rad51 HR inh,Cl transport mod,CHT PAM,CHT inh conf,HEK293 CHT ctr
Cn1c(SCC(=O)NCc2ccc3c(c2)OCO3)nc2scc(-c3cccs3)c2c1=O,i,-0.2,-0.896,i,.,.
COc1ccc(CCNC(=O)Nc2ccc(F)cc2F)cc1OC,i,.,.,i,.,.
CC1CCCN(C(=S)Nc2ccc(S(=O)(=O)N3CCCCC3)cc2)C1 (stereo unspecified),-12.8*,1.6,-0.599,i,i,i
CCOc1ncccc1C(=O)N(CC)CC(=O)NCc1ccc(F)cc1,i,.,.,i,.,.
CCOC(=O)c1ccccc1Oc1c(F)c(F)nc(NCCO)c1F,-5.47*,-16.2,-0.293,i,54.6%*,i
COc1ccc(OCc2n[nH]c(=S)o2)cc1,i,-1.7,-3.06,i,.,.
CC(C)(C)c1cc(C(=O)N/N=C/c2ccc(F)cc2)n(-c2ccccc2)n1,-5.13*,-12.5,-0.0605,i,68.4%*,i
C#CC[N+]1(CC#Cc2ccc(C)cc2)CCCCC1,-7.03*,.,-0.0227,i,42.6%*,i
Cc1cccc(/C=C(\C(=O)C(=O)O)c2ccc3ccccc3n2)c1,i,-24.4,0.766,i,.,.
CN(CCNC(=O)CN1CCN(Cc2ccccc2Cl)C1=O)Cc1ccccc1,-6.47*,-1.0,-0.195,i,42.6%*,i
Cc1ccc(Nc2c3c(nc4ncnn24)CC(C)CC3)cc1 (stereo unspecified),-5.81*,15.8,-0.0167,i,i,i
Cc1ccccc1OCCn1c(C)nc2ccccc21,-5.18*,.,.,i,i,i
CCOC(=O)c1[nH]c(C)c(C(=O)N2CCc3ccccc32)c1C,-6.03*,-1.6,-0.77,i,i,2.43*
CN[C@H]1CC[C@@H](c2ccc(Cl)c(Cl)c2)c2ccccc21,-6.77*!,-4.4,-1.35,i,i,i
Cc1ccc2[nH]c3c(c2c1)CN(C(=O)CN1CCN(Cc2ccc4c(c2)OCO4)CC1)CC3,-5.63*,3.1,.,i,38.0%*,i
COc1ccc2c(c1)c(C(O)CN1CCN(Cc3ccc4c(c3)OCO4)CC1)c(C)n2C (stereo unspecified),i,-11.0,-0.324,i,.,.
COc1ccccc1N=NC1=C(O)CC(C)(C)CC1=O,-5.51*,.,0.348,i,i,i
Cc1ccccc1C(=O)N1CCCN(C(=O)c2ccccc2C)CC1,-6.81*,11.0,-0.789,i,i,i
CC(C)(C)c1ccc(S(=O)(=O)/N=C2\C=C(NS(=O)(=O)c3ccccc3)C(=O)c3ccccc32)cc1,-8.71*,.,.,i,39.8%*,i
CCc1ccc(OCCCCN(C)Cc2ccccc2)cc1,i,.,.,i,.,.
Cc1ccc(C#CC[N+]2(C)CCCCC2)cc1,-6.05*,9.4,0.821,i,43.1%*,i
CC[C@H](C)C(N)c1cn(C(CCCN=C(N)N)C(=O)N2CCNCC2)nn1 (stereo partly specified),i,.,.,i,.,.
COc1ccc(C(=O)NC2CCc3ccccc32)cc1OC1CCN(C(C)C)CC1 (stereo unspecified),-8.95*,.,.,i,16.3%*,i
Cc1ccnc(SCc2cc(=O)c(OC(=O)c3ccc(S(=O)(=O)N(C)C)cc3)co2)n1,-6.47*,-6.4,0.519,i,57.6%*,i
Cc1nnc(NC(=O)C2CC(=O)N(c3ccccc3)C2)s1 (stereo unspecified),i,.,.,i,.,.
SMILES,CHT inh,Rad51 HR inh,Cl transport mod,CHT PAM,CHT inh conf,HEK293 CHT ctr
COc1ccc(CCNc2cc(C)nc3c(-c4ccccc4)c(C)nn23)cc1OC,i,5.2,-0.664,i,.,.
O=C(c1ccccc1[N+](=O)[O-])N1CCCN(C(=O)c2ccccc2[N+](=O)[O-])CC1,i,.,-0.332,i,.,.
Cc1cccc(C)c1NC(=S)NNc1ncc(C(F)(F)F)cc1Cl,i,-5.2,1.32,i,.,.
O=C1C(CCCNC(=S)NCc2ccccc2)NC(=S)N1Cc1ccccc1 (stereo unspecified),i,1.3,-2.34,i,.,.
CN(Cc1nc(-c2cccnc2)no1)S(=O)(=O)c1ccc(Br)cc1,-5.66*,11.1,-0.26,i,61.9%*,i
CCCc1cc(Nc2c(C)n(C)n(-c3ccccc3)c2=O)n2c(nc3ccccc32)c1C#N,-8.01*,-7.2,0.566,i,38.1%*,i
CC(=O)N/N=C/c1c(C)[nH]n(-c2ccccc2)c1=O,-5.83*,1.3,-0.337,i,i,i
NC(=O)c1ccc(NCCc2ccccc2)c([N+](=O)[O-])c1,-4.98*,14.2,-2.49,i,i,i
CCc1ccc(N/C(=N/c2nc(C)cc(C)n2)NC(C)=O)cc1,-5.79*,.,.,i,57.6%*,i
CC(C)(C)OC(=O)NCCCCCc1nnc(SCC(=O)Nc2cccc(Cl)c2)o1,-5.63*,-3.0,.,i,i,i
Cc1ccc(NC(=O)c2cccc(NC3=NC4CS(=O)(=O)CC4S3)c2)cc1 (stereo unspecified),i,.,.,i,.,.
Cc1cc(OC(C)C(=O)NCCN2CCOCC2)c2c(C)cc(=O)oc2c1 (stereo unspecified),i,.,.,i,.,.
COc1ccc2c(C)c(C(=O)NCC(C)O)oc2c1OC (stereo unspecified),i,0.4,.,i,.,.
O=C(NNc1cc(C(F)(F)F)nc2ccccc12)Nc1cccc(Cl)c1,i,8.7,0.2,i,.,.
COC(C[C@H]1O[C@H]1[C@H](O)[C@@H](C)OCc1ccccc1)OC,.,0.9,-0.298,.,.,.
O=C(c1ccccc1F)N1CCN(c2cccc(C(F)(F)F)c2)CC1,i,2.5,-1.33,i,.,.
Cc1ccccc1OCC(=O)Nc1cccc(Cl)c1C,i,.,.,i,.,.
Cc1cc(Nc2ccccc2)n(-c2ccccc2)n1,i,13.4,-0.177,i,.,.
O=CN/C=C/c1cc(O)ccc1O,-7.42*,1.8,0.555,i,48.4%*,i
CN(Cc1ccccc1)c1ccc(C(CC(N)=O)NC(=O)c2ccc(Br)cc2)cc1[N+](=O)[O-] (stereo unspecified),-6.53*,.,.,i,70.2%*,i
c1ccc(N2CCN(Cc3ccnc4ccccc34)CC2)cc1,-10.9*,1.3,-1.15,i,i,i
CCCN(CCC)c1nc(N(CCC)CCC)[nH]c(=O)n1,-5.09*,.,-0.574,i,64.1%*,i
Cc1cc(N2CCN(c3ccccn3)CC2)n2cc(-c3ccccc3)nc2n1,i,-4.2,-0.146,i,.,.
CN1c2ccsc2C(O)=C(C(=S)Nc2ccc(F)c(Cl)c2)S1(=O)=O,i,-0.9,.,i,.,.
Cc1nn2c(N3CCN(CCO)CC3)c3c(nc2c1-c1ccccc1)CCCC3,-9.05*,4.2,-0.869,i,31.2%*,i
